Measured values reported in ChEMBL document CHEMBL3102812 (J Med Chem, 2013).
Active and inactive are the calls of the source. The rule behind the calls is not given here.

Columns and labels:
[1] = test system: Trypanosoma cruzi; test: Antitrypanosomal activity against Trypanosoma cruzi Tulahuen 6 infected in Swiss mouse assessed as mouse survival at 100 mg/kg, po qd administered on day 8 post-infection for 20 days followed by 10 days non-treatment period followed by three cycles of immunosuppression measured on day 58 post-infection by microscopic analysis; type: functional, organism-based; parameters: dose 100 mg/kg
[2] = test system: Trypanosoma cruzi; test: Antitrypanosomal activity against Trypanosoma cruzi Tulahuen 6 infected in Swiss mouse assessed as mouse survival at 100 mg/kg, po qd administered on day 8 post-infection measured on same day by microscopic analysis; type: functional, organism-based; parameters: dose 100 mg/kg
[3] = Plasma concentration in Swiss mouse at 20 mg/kg, po after 0.5 hrs by LC/MS analysis
[4] = Plasma concentration in Swiss mouse at 20 mg/kg, po after 24 hrs by LC/MS analysis
[5] = test system: Trypanosoma cruzi; test: Antitrypanosomal activity against Trypanosoma cruzi Tulahuen 6 infected in Swiss mouse assessed as reduction in blood parasitemia at 20 mg/kg, po qd administered on day 8 post-infection for 10 days by microscopic analysis; type: functional, organism-based; parameters: dose 20 mg/kg
Method in brief: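 Infected Swiss mice dosed orally at 20 mg/kg once daily for up to 10 days starting day 8 pi; blood parasitemia followed by microscopy throughout dosing, scored as cleared or not during the dosing period.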

[6] = test system: Trypanosoma cruzi; test: Antitrypanosomal activity against Trypanosoma cruzi Tulahuen 6 amastigotes infected in rat L6 cells after 96 hrs by colorimetric method; type: functional, organism-based; conditions: Tulahuen 6, L6, 96 h
[7] = test system: Mus musculus; test: Toxicity in Swiss mouse at 20 mg/kg, po; conditions: in vivo

| concentration at 0.5 h [3] [nM] | concentration at 24 h [4] [nM] | IC50 [6] [µM] | SMILES | Activity [1] | Activity [2] | Activity [5] | Activity [7] |
| --- | --- | --- | --- | --- | --- | --- | --- |
| – | – | – | O=C(Cn1ccnc1[N+](=O)[O-])NCc1ccccc1 | inactive | Active | – | – |
| 3260 | 1 | 0.061 | CC(C)(C)NC(=O)N1CCC(NC(c2ccc(C(F)(F)F)cc2)c2cccnc2)CC1 (configuration not stated) | – | – | inactive | Non-toxic |
